ChEMBL document CHEMBL1124180, “Asymmetric synthesis and properties of the enantiomers of the antibacterial agent 7-(3-aminopyrrolidin-1-yl)-1-(2,4-difluorophenyl)-1,4-dihydro-6- fluoro-4-oxo-1,8-naphthyridine-3-carboxylic acid hydrochloride” (J Med Chem, 1988)

Assays:
Assay type in all cases: functional
[1] = test system: Bacteroides thetaiotaomicron; experiment: In vitro activity against thetaiotaomicron (ATCC 29741)
Outline: (§1)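 Anaerobic MICs measured by agar dilution on Wilkins-Chalgren agar.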

Bacteroides fragilis [2] = experiment: In vitro activity against Bacteroides fragilis (SFM2975-7)
Outline: (§2)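 MIC determined under anaerobic conditions on Wilkins-Chalgren agar.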

Acinetobacter sp. = experiment: In vitro activity against Acinetobacter sp.(CMX 669).
Outline: (§3)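 MIC determined by agar dilution on brain-heart infusion agar under aerobic conditions.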

Finegoldia magna = experiment: In vitro activity against Peptococcus magnus (ATCC 29328); outline: as §2
Bacteroides fragilis [3] = experiment: In vitro activity against Bacteroides fragilis (105AT25285); outline: as §2
Phocaeicola vulgatus [4] = experiment: In vitro activity against Bacteroides vulgatus(792); outline: as §2
Peptostreptococcus = experiment: In vitro activity against Peptostreptococcus sp.(TB-11)
Outline: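 MIC for anaerobic bacteria, measured on Wilkins-Chalgren agar.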

Klebsiella pneumoniae = experiment: In vitro activity against Klebsiella pneumoniae (ATCC 8045).; outline: as §3
Streptococcus pyogenes [5] = experiment: In vitro activity against Streptococcus pyogenes (2548 INDUC).; outline: as §3
Escherichia coli [6] = experiment: In vitro activity against Escherichia coli (DC-2)
Outline: (§4)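 MIC for aerobic bacteria, measured on brain-heart infusion agar.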

Phocaeicola vulgatus [7] = experiment: In vitro activity against Bacteroides vulgatus(SFBC 2375); outline: as §2
[8] = test system: Bacteroides thetaiotaomicron; experiment: In vitro activity against Bacteroides thetaiotaomicron (106); outline: as §2
Pseudomonas aeruginosa [9] = experiment: In vitro activity against Pseudomonas aeruginosa (K799/WT).; outline: as §3
Veillonella parvula = experiment: In vitro activity against Veillonella parvula (ATCC 10790); outline: as §1
Thomasclavelia ramosa = experiment: In vitro activity against Clostridium romosum (7)
Clostridioides difficile [10] = experiment: In vitro activity against Clostridium difficile (ATCC 9689)
[11] = test system: Prevotella melaninogenica; experiment: In vitro activity against Bacteroides melaninogenicus (ATCC 25845).; outline: as §2
Providencia stuartii = experiment: In vitro activity against Providencia stuartii (CMX 640); outline: as §3
Prevotella disiens = experiment: In vitro activity against Bacteroides disiens (ATCC 29426); outline: as §2
Streptococcus pyogenes [12] = experiment: In vitro activity against Streptococcus pyogenes(930 CONST).; outline: as §3
Staphylococcus aureus [13] = experiment: In vitro activity against Staphylococcus aureus(CMX 553); outline: as §3
Bacteroides fragilis [14] = experiment: In vitro activity against Bacteroides fragilis (SFM2906A); outline: as §2
Clostridium perfringens [15] = experiment: In vitro activity against Clostridium perfringens (SFBC 2026)
Micrococcus luteus [16] = experiment: In vitro activity against Micrococcus luteus (ATCC 9341); outline: as §3
Streptococcus equinus = experiment: In vitro activity against Streptococcus bovis (A5169).; outline: as §3
Bacteroides fragilis [17] = experiment: In vitro activity against Bacteroides fragilis (784); outline: as §2
Staphylococcus aureus [18] = experiment: In vitro activity against Staphylococcus aureus(45); outline: as §3
Bacteroides fragilis [19] = experiment: In vitro activity against Bacteroides fragilis (SFM2929-1); outline: as §2
Clostridium perfringens [20] = experiment: In vitro activity against Clostridium perfringens (104AT13124)
Clostridioides difficile [21] = experiment: In vitro activity against Clostridium difficile (ATCC 17857)
Staphylococcus aureus [22] = experiment: In vitro activity against Staphylococcus aureus(CMX 503A); outline: as §3
[23] = test system: Staphylococcus epidermidis; experiment: In vitro activity against Staphylococcus epidermidis (3519); outline: as §3
Staphylococcus aureus [24] = experiment: In vitro activity against Staphylococcus aureus(ATCC 6538P); outline: as §3
Prevotella bivia = experiment: In vitro activity against t Bacteroides bivius(B 6140); outline: as §1
Bacteroides fragilis [25] = experiment: In vitro activity against Bacteroides fragilis (UC-2); outline: as §2
Staphylococcus aureus [26] = experiment: In vitro activity against Staphylococcus aureus(CMX 686B); outline: as §3
Escherichia coli [27] = experiment: In vitro activity against Escherichia coli (KNK437); outline: as §4
[28] = test system: Bacteroides thetaiotaomicron; experiment: In vitro activity against Bacteroides thetaiotaomicron (ATCC 29742); outline: as §2
Escherichia coli [29] = experiment: In vitro activity against Escherichia coli (SS).; outline: as §4
Klebsiella aerogenes = experiment: In vitro activity against Enterobacter aerogenes (ATCC 13048).; outline: as §3
Hoylesella loescheii = experiment: In vitro activity against Bacteroides loescheii (ATCC 15930).; outline: as §2
Pseudomonas aeruginosa [30] = experiment: In vitro activity against Pseudomonas aeruginosa (A5007).; outline: as §3
Fusobacterium nucleatum = experiment: In vitro activity against Fusobacterium nucleatum (ATCC 25586); outline: as §2
Escherichia coli [31] = experiment: In vitro activity against Escherichia coli (H560); outline: as §4
Streptococcus pyogenes [32] = experiment: In vitro activity against Streptococcus pyogenes (EES61); outline: as §3
Fusobacterium = experiment: In vitro activity against Fusobacterium sp.(GS-10); outline: as §2
Streptococcus agalactiae = experiment: In vitro activity against Streptococcus agalactiae (CMX 508).; outline: as §3
Staphylococcus aureus [33] = experiment: In vitro activity against Staphylococcus aureus(45 RAR2); outline: as §3
Cutibacterium acnes = experiment: In vitro activity against Propionibacterium acnes (132); outline: as §2
[34] = test system: Peptostreptococcus anaerobius; experiment: In vitro activity against Peptostreptococcus anaerobius (ATCC 27337); outline: as §2
Staphylococcus aureus [35] = experiment: In vitro activity against Staphylococcus aureus (A5177); outline: as §3
Parvimonas micra = experiment: In vitro activity against Peptostreptococcus micros (ATCC 33270).; outline: as §2
Burkholderia cepacia = experiment: In vitro activity against Pseudomonas cepacia (296I); outline: as §3
[36] = test system: Peptoniphilus asaccharolyticus; experiment: In vitro activity against Peptococcus asaccharolyticus (ATCC 14963).; outline: as §2
Pseudomonas aeruginosa [37] = experiment: In vitro activity against Pseudomonas aeruginosa (BMH10); outline: as §3
[38] = test system: Bacteroides thetaiotaomicron; experiment: In vitro activity against Bacteroides thetaiotaomicron (SFM2975-2); outline: as §2
Micrococcus luteus [39] = experiment: In vitro activity against Micrococcus luteus (ATCC 4698); outline: as §3
Escherichia coli [40] = experiment: In vitro activity against Escherichia coli Juhl; outline: as §4
Enterococcus faecium = experiment: In vitro activity against Enterococcus faecium (ATCC 8043).; outline: as §3
Clostridium perfringens [41] = experiment: In vitro activity against Clostridium perfringens (788)

Measured: MIC

Cl.N[C@@H]1CCN(c2nc3c(cc2F)c(=O)c(C(=O)O)cn3-c2ccc(F)cc2F)C1
8 µg/mL: [1] | [8] | [28]
4 µg/mL: Bacteroides fragilis [2] | Clostridioides difficile [10] | Clostridioides difficile [21] | Hoylesella loescheii | [38]
0.39 µg/mL: Escherichia coli [6] | Pseudomonas aeruginosa [9] | Streptococcus pyogenes [12] | Streptococcus equinus | Escherichia coli [27] | Pseudomonas aeruginosa [30] | Streptococcus pyogenes [32] | Streptococcus agalactiae | Enterococcus faecium
6.2 µg/mL: Burkholderia cepacia
0.12 µg/mL: Parvimonas micra
0.05 µg/mL: Klebsiella pneumoniae | Staphylococcus aureus [24] | Staphylococcus aureus [26] | Escherichia coli [31] | Escherichia coli [40]
0.01 µg/mL: Escherichia coli [29]
0.5 µg/mL: Finegoldia magna | Peptostreptococcus | Veillonella parvula | [34]
3.1 µg/mL: Micrococcus luteus [16]
0.1 µg/mL: Acinetobacter sp. | Staphylococcus aureus [13] | Staphylococcus aureus [18] | Staphylococcus aureus [22] | [23] | Staphylococcus aureus [33] | Staphylococcus aureus [35]
0.2 µg/mL: Streptococcus pyogenes [5] | Klebsiella aerogenes | Pseudomonas aeruginosa [37]
1 µg/mL: Phocaeicola vulgatus [7] | [11] | Cutibacterium acnes
0.25 µg/mL: Clostridium perfringens [15] | Clostridium perfringens [20] | [36] | Clostridium perfringens [41]
1.56 µg/mL: Providencia stuartii | Micrococcus luteus [39]
2 µg/mL: all other assays above
